High-throughput results from PubChem.
FLuc act counter = affects firefly luciferase, flagging false hits in luciferase stimulation screens. P08659. ATPlite luciferase biochemical, luminescence, 10 min; 0 = ATP-free wells, 1 = DMSO control. activation factor at 10 µM. 200,000 tested, under 10 active. AID 1027;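 active means luciferase activation factor, scaled between plate controls, of at least 2 with compound at 10 µM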
Target sequence (P08659 whole entry, looked up): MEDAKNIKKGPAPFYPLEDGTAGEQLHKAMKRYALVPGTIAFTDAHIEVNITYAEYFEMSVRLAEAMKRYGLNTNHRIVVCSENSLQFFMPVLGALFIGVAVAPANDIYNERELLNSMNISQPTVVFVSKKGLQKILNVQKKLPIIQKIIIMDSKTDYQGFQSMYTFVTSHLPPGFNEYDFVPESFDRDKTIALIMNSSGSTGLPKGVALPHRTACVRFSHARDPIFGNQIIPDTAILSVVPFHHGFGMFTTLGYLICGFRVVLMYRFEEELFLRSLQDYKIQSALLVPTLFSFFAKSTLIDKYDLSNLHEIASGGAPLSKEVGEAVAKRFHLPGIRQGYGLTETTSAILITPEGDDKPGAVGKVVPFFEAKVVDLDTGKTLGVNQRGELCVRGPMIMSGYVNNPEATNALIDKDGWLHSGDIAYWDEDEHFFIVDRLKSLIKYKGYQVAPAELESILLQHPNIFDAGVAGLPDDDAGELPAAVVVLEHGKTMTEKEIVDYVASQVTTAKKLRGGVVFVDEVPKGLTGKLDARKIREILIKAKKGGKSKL
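Assay system: Luciferase/luciferin detection reagent, cell-free biochemical luciferase assay / Also added: ATP substrate / Schedule: 10 min at ambient temperature / Measured by: luminescence measurement of luciferase light output / Benchmarks: low control with PBS replacing ATP, high control enzyme plus ATP without compound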
PPC-1+TRAIL kill = compounds killing PPC-1 cancer cells with TRAIL present (potentiator screen, no TRAIL-free arm); PPC-1 cells + TRAIL, ATPLite viability luminescence; cell killing (% activity), % at 4 µM or 5 µM; actives 0.41% (n = 220,000);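 active means cell killing above 50% in the first pass at 4 µM, then a duplicate retest at 5 µM averaging 50% or more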;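 further: plate controls were cells with TRAIL plus DMSO for no effect and medium-only wells lacking cells for full effect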
FLuc inh counter = Photinus pyralis luciferase inhibition counter-screen; P08659; ATPLite firefly luciferase biochemical luminescence, 10 min; inhibition, % at 10 µM; actives 1.5% (n = 200,000);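 active means inhibition above about 50% when tested at 10 µM, limit read from the data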
C8 TRAIL sens = caspase-8 TRAIL sensitization; inhibition (viability loss, TRAIL sensitization), % at 10 µM; NB7+C8 cells + TRAIL, ATPlite viability luminescence; actives 1% (n = 360,000);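 active means compounds causing at least 50% loss of cell viability in the single-dose screen, relative to plate controls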
An asterisk follows results filed as active. Rows were chosen to be rich in hits. Some 1.6% of all compounds tested hit in one or more screens of this group.

Results for COC(=O)C1=C(c2ccc(F)cc2OCc2ccccc2)C[C@@H]2CC[C@H]1N2C(=O)N1CCC(O)(c2ccc(Cl)cc2)CC1 ?
C8 TRAIL sens: 12.5

How did C[C@H]1CC[C@@H]2[C@@H](C)[C@H]3[C@H](C[C@H]4[C@@H]5CC=C6C[C@@H](O[C@@H]7O[C@H](CO)[C@H](O)[C@H](O[C@@H]8O[C@H](CO)[C@@H](O)[C@H](O)[C@H]8O)[C@H]7O[C@@H]7O[C@@H](C)[C@H](O)[C@@H](O)[C@H]7O)CC[C@]6(C)[C@H]5CC[C@]34C)N2C1 do in these assays?
FLuc act counter: 1; PPC-1+TRAIL kill: 2.0; FLuc inh counter: -2.3; C8 TRAIL sens: 10.6

How did CN1C(=O)N(C)C(=O)C(NS(=O)(=O)c2ccc(N)cc2)(c2ccccc2)C1=O do in these assays?
C8 TRAIL sens: -7.5

What do the screens show for `CNC(=O)Oc1ccc(-c2cn3cc(C)ccc3n2)cc1`?
FLuc act counter: 0; PPC-1+TRAIL kill: 88.3*; FLuc inh counter: 97.3*; C8 TRAIL sens: 93.2*

What do the screens show for `COC1C(O)C(C)OC(OC2CCC3(C)C(CCC4C3C(O)CC3(C)C(C5=CC(=O)OC5)CCC43O)C2)C1O` (stereo not given)?
C8 TRAIL sens: 68.1*

Results for CC(=O)OC1CC(OC2C(O)CC(OC3C(O)CC(OC4CCC5(C)C(CCC6C5CC(O)C5(C)C(C7=CC(=O)OC7)CCC65O)C4)OC3C)OC2C)OC(C)C1OC1OC(CO)C(O)C(O)C1O (stereo not given) ?
C8 TRAIL sens: 66.5*

Results for C[C@]12CC[C@H](O)C[C@H]1CC[C@@H]1[C@@H]2C[C@@H](O)[C@]2(C)[C@@H](C3=CC(=O)OC3)CC[C@]12O ?
C8 TRAIL sens: 56.0*

Results for CCCCn1c(O)c(/C=C/C=Nc2ccccc2)c(=O)[nH]c1=O ?
FLuc act counter: 1.1; PPC-1+TRAIL kill: 17.7; FLuc inh counter: -7.5; C8 TRAIL sens: 11.3

How did CN(C)c1ccc(/C=C/C=C2/C(=O)NC(=O)N(c3ccccc3)C2=O)cc1 do in these assays?
FLuc act counter: 0.5; PPC-1+TRAIL kill: 1.6; FLuc inh counter: 52.9*; C8 TRAIL sens: 25.9

What do the screens show for `O=C(O)c1[nH]c(=O)[nH]c(=O)c1F`?
PPC-1+TRAIL kill: 3.3; C8 TRAIL sens: 1.5

What do the screens show for `CSCCC(c1nnnn1Cc1ccccc1)N1CCC(n2c(=O)[nH]c3ccccc32)CC1` (stereo not given)?
C8 TRAIL sens: 47.0

How did O=[N+]([O-])c1cnc[nH]1 do in these assays?
C8 TRAIL sens: 2.1

What do the screens show for `C[C@]12CC[C@H]3C(CCC4(O)CC(O)CC[C@]34C=O)C1=CC[C@H]2c1ccc(=O)oc1` (stereo not given in full)?
C8 TRAIL sens: 53.8*

How did CC12CC[C@H]3[C@@H](CCC4(O)C[C@H](O)CCC34/C=N/NC(=O)Cc3ccccc3)C1(O)CCC2C1=CC(=O)OC1 (stereo not given in full) do in these assays?
PPC-1+TRAIL kill: -1.9; C8 TRAIL sens: 9.2

What do the screens show for `O=c1[nH]c2ccccc2n1C1CCN(C(CCc2ccccc2)c2nnnn2Cc2ccccc2)CC1` (stereo not given)?
C8 TRAIL sens: 91.3*

How did CC(=O)O[C@H]1[C@H]2O[C@]23[C@@H]2CC[C@]4(O)C[C@@H](O)CC[C@]4(C)C2CC[C@]3(C)[C@H]1c1ccc(=O)oc1 (stereo not given in full) do in these assays?
C8 TRAIL sens: 64.2*

Results for CNC(=O)Oc1cccc(-c2cn3cc(Cl)ccc3n2)c1 ?
FLuc act counter: 0.1; PPC-1+TRAIL kill: 85.5*; FLuc inh counter: 94.8*; C8 TRAIL sens: 79.7*

How did Cc1ccc(C[n+]2c(-c3ccc(C)cc3)cc(-c3ccc(C)cc3)cc2-c2ccc(C)cc2)cc1 do in these assays?
C8 TRAIL sens: 63.0*

How did O=c1[nH]c2ccccc2n1C1CCN(C(c2cc3ccccc3o2)c2nnnn2-c2ccc3c(c2)OCCO3)CC1 (stereo not given) do in these assays?
C8 TRAIL sens: 86.5*

What do the screens show for `COc1ccc(-n2nnnc2C(c2cc3ccccc3o2)N2CCC(n3c(=O)[nH]c4ccccc43)CC2)cc1` (stereo not given)?
C8 TRAIL sens: 66.0*

What do the screens show for `CCN(CC)C(=O)c1ccc(NC(=O)c2cccc(C(F)(F)F)c2)cc1`?
FLuc act counter: 0.9; PPC-1+TRAIL kill: -4.2; FLuc inh counter: 7.7; C8 TRAIL sens: 2.1
